The target of assay [1] is T1, Protein farnesyltransferase/geranylgeranyltransferase type-1 subunit alpha (Saccharomyces cerevisiae S288c, UniProt P29703).
T1 sequence (P29703 whole entry): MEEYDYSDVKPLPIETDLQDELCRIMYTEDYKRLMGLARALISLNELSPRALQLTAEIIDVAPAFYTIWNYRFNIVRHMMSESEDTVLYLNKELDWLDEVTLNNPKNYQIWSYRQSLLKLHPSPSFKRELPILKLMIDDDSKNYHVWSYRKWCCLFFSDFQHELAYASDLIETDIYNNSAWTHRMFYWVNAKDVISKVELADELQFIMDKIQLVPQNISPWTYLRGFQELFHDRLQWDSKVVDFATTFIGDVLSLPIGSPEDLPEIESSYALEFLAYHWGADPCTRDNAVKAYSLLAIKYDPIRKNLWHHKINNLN
Put plainly: Inhibition of Saccharomyces cerevisiae protein farnesyltransferase assessed as farnesylation of N-dansyl-GCVIA. An outline of the steps: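 Purified ScPFTase at 5.0 nM; continuous fluorescence assay following dansyl fluorescence rise as N-dansyl-GCVIA (2.4 µM) is prenylated. For IC50, FPP fixed at 2.4 µM, inhibitor 0–20 µM, duplicates, direct fit of rate vs inhibitor concentration. For KI, 4×6 grid of duplicates with FPP at 1, 2, 5, 7.0 µM and inhibitor 0–2 µM; initial velocities, Eadie-Hofstee plot.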

Assay [2] relates to Drosophila melanogaster. Nature of the assay: Binding affinity to Drosophila melanogaster farnesyl diphosphate synthase assessed as photolabeling at 29 uM by SDS-PAGE based phosphor imaging analysis. The conditions noted are these: tested as the 32P-labelled form. Summed up: (§1)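 Purified enzyme (50 µg/mL) in 52 mM Tris·HCl pH 7.0, 5.8 mM DTT, 12 mM MgCl2, 12 µM ZnCl2, 25 mM NH4HCO3 with [32P]probe 29 µM; irradiated 350 nm, 6 h, 4 °C; protection runs add FPP 100 µM final. SDS loading buffer, 70 °C 20 min, 12% Tris-Tricine SDS-PAGE, Coomassie stain, phosphorimaging.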

For assay [3], the system named is Nostoc. Put plainly: Binding affinity to Nostoc PCC 7120 sesquiterpene synthase assessed as photolabeling at 29 uM by SDS-PAGE based phosphor imaging analysis. To be noted: tested as the 32P-labelled form. Summed up:
as §1

Assay [4] concerns the target T2, Protein farnesyltransferase/geranylgeranyltransferase type-1 subunit alpha (Saccharomyces cerevisiae S288c) (UniProt P29703).
T2 sequence (whole entry): T1 sequence (P29703 whole entry)
Nature of the assay: Binding affinity to Saccharomyces cerevisiae protein farnesyltransferase assessed as enzyme beta subunit photolabeling at 29 uM by SDS-PAGE based phosphor imaging analysis. To be noted: tested as the 32P-labelled form. An outline of the steps:
as §1

The target of assay [5] is T2, Protein farnesyltransferase/geranylgeranyltransferase type-1 subunit alpha (Saccharomyces cerevisiae S288c). Nature of the assay: Binding affinity to Saccharomyces cerevisiae protein farnesyltransferase assessed as photolabeling at 29 uM by SDS-PAGE based phosphor imaging analysis in presence of excess farnesyl diphosphate. To be noted: tested as the 32P-labelled form. An outline of the steps: as §1

Assay [6] concerns Drosophila melanogaster. Put plainly: Binding affinity to Drosophila melanogaster farnesyl diphosphate synthase assessed as photolabeling at 29 uM by SDS-PAGE based phosphor imaging analysis in presence of excess farnesyl diphosphate. To be noted: tested as the 32P-labelled form. Summed up:
as §1

Assay [7] has as its system Nostoc. Nature of the assay: Substrate activity at Nostoc PCC 7120 sesquiterpene synthase in absence of farnesyl diphosphate. To be noted: tested as the 32P-labelled form.
Assay [8] has as its target T3, Farnesyl diphosphate synthase (Escherichia coli K-12) (UniProt P22939).
T3 sequence (whole entry): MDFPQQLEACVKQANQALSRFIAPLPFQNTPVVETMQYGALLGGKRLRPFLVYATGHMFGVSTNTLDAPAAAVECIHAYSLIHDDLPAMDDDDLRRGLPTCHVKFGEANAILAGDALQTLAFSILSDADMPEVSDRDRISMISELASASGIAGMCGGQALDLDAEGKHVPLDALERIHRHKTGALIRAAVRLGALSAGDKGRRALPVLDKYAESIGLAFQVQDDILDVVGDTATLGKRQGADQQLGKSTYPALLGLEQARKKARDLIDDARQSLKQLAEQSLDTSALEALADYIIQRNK
Nature of the assay: Binding affinity to Escherichia coli farnesyl diphosphate synthase assessed as photolabeling at 29 uM by SDS-PAGE based phosphor imaging analysis in absence of UV irradiation. The conditions noted are these: tested as the 32P-labelled form.

In assay [9] the test system is Nostoc. Put plainly: Inhibition of Nostoc PCC 7120 sesquiterpene synthase in presence of farnesyl diphosphate. An outline of the steps:
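Purified cyclase (10 µg) in 200 µL 10 mM Tris·HCl pH 8.0, 10 mM MgCl2, 1.0 mM 2-mercaptoethanol with probe and/or FPP (50, 100 or 200 µM), sealed vial, 18 h at 25 °C; headspace sampled 10 min by SPME, GC/MS analysis of sesquiterpene product.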

Assay [10] concerns the target T3, Farnesyl diphosphate synthase (Escherichia coli K-12). Put plainly: Binding affinity to Escherichia coli farnesyl diphosphate synthase assessed as photolabeling at 29 uM by SDS-PAGE based phosphor imaging analysis. To be noted: tested as the 32P-labelled form. Summed up: as §1
In assay [11] the target is T2, Protein farnesyltransferase/geranylgeranyltransferase type-1 subunit alpha (Saccharomyces cerevisiae S288c). Nature of the assay: Activity at Saccharomyces cerevisiae protein farnesyltransferase upto 200 uM by continuous fluorescence assay. An outline of the steps: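 Purified yeast PFTase; continuous fluorescence read-out of dansyl signal increase on prenylation of N-dansyl-GCVIA acceptor, with analogue replacing FPP at up to 200 µM.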

Assay [12] relates to Drosophila melanogaster. Put plainly: Binding affinity to Drosophila melanogaster farnesyl diphosphate synthase assessed as photolabeling at 29 uM by SDS-PAGE based phosphor imaging analysis in absence of UV irradiation. The conditions noted are these: tested as the 32P-labelled form.
Assay [13] has as its target T2, Protein farnesyltransferase/geranylgeranyltransferase type-1 subunit alpha (Saccharomyces cerevisiae S288c). Nature of the assay: Binding affinity to Saccharomyces cerevisiae protein farnesyltransferase assessed as photolabeling at 29 uM by SDS-PAGE based phosphor imaging analysis in absence of UV irradiation. The conditions noted are these: tested as the 32P-labelled form.

The test system of assay [14] is Nostoc. Put plainly: Binding affinity to Nostoc PCC 7120 sesquiterpene synthase assessed as photolabeling at 29 uM by SDS-PAGE based phosphor imaging analysis in presence of excess farnesyl diphosphate. To be noted: tested as the 32P-labelled form. Summed up:
as §1

In assay [15] the target is T2, Protein farnesyltransferase/geranylgeranyltransferase type-1 subunit alpha (Saccharomyces cerevisiae S288c). Put plainly: Binding affinity to Saccharomyces cerevisiae protein farnesyltransferase assessed as enzyme alpha subunit photolabeling at 29 uM by SDS-PAGE based phosphor imaging analysis. To be noted: tested as the 32P-labelled form. Summed up: as §1
Assay [16] concerns the target T3, Farnesyl diphosphate synthase (Escherichia coli K-12). Put plainly: Binding affinity to Escherichia coli farnesyl diphosphate synthase assessed as photolabeling at 29 uM by SDS-PAGE based phosphor imaging analysis in presence of excess farnesyl diphosphate. The conditions noted are these: tested as the 32P-labelled form. An outline of the steps: as §1

The structures appear in SMILES notation. Activity calls are given as the source filed them. The rule behind the calls is not given here.

As usually defined, the IC50 is the concentration that inhibits the measured activity by half. In general, Ki refers to a dissociation constant, usually derived from enzyme kinetics or from competition with a known ligand. As for `C/C(=C\COP(=O)(O)OP(=O)(O)O)COCc1cccc(C(=O)c2ccccc2)c1`, in assay [1], the half-maximal inhibitory concentration (IC50) turned out to be 3400 nM and the Ki was determined as 610 nM.
`CC(C)=CCC/C(C)=C/CC/C(C)=C/COP(=O)(O)OP(=O)(O)Cc1ccc(C(=O)c2ccccc2)cc1`: the Activity in [2] was 46%. The outcome in [3], in [4], in [7] and in [10] was Active. In addition, the outcome in assay [5], in assay [6], in assay [8], in assay [11], in [12] and in assay [13] was inactive. Moreover, the result in assay [14], in [15] and in assay [16] was inactive. Further, the half-maximal inhibitory concentration (IC50) in assay [1] was 3000 nM. Moreover, in assay [1], the Ki worked out at 480 nM. The inhibition result in assay [9] is “inactive”.
Take `C/C(=C\COP(=O)(O)OP(=O)(O)O)CC/C=C(\C)COC(=O)[C-]([N+]#N)C(F)(F)F`: in assay [1], the concentration for half-maximal inhibition (IC50) was found to be 720 nM and the inhibition constant (Ki) worked out at 200 nM.
`CC(C)=CCC/C(C)=C/CC/C(C)=C/COP(=O)(O)OP(=O)(O)Cc1cccc(C(=O)c2ccccc2)c1`: the outcome in assay [4] was Active. In addition, the outcome in assay [5], in assay [11], in assay [13] and in assay [15] was inactive. The half-maximal inhibitory concentration (IC50) in [1] was found to be 5800 nM.

Values taken from ChEMBL document CHEMBL1154049, “A versatile photoactivatable probe designed to label the diphosphate binding site of farnesyl diphosphate utilizing enzymes” (Bioorg Med Chem, 2009).
